# ChEMBL document CHEMBL4390663, “Cationic biaryl 1,2,3-triazolyl peptidomimetic amphiphiles: synthesis, antibacterial evaluation and preliminary mechanism of action studies” (Eur J Med Chem, 2019)
# Tests used:
# Clostridioides difficile [1] = assay: Antibacterial activity against Clostridium difficile ATCC 700057 incubated for 48 hrs by CLSI method; format: functional; conditions: ATCC 700057, 48 h
# Outline: (§1)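 Broth microdilution per CLSI anaerobe method in pre-reduced (2-4 h) Brucella broth with haemin and vitamin K, 35 °C anaerobically for 48 h. Compounds from 5 mg/mL DMSO stocks, twofold dilutions in water mixed with double-strength broth; final 0.25–128 μg/mL. […] Triplicate; modal MIC read visually as lowest concentration inhibiting growth.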
# Staphylococcus aureus [2] = assay: Antimicrobial activity against methicillin-resistant Staphylococcus aureus ATCC 43300 incubated for 18 hrs by CLSI method; format: functional; conditions: ATCC 43300, 18 h
# Staphylococcus aureus [3] = assay: Antibacterial activity against methicillin-resistant Staphylococcus aureus NCTC 10442 incubated for 24 hrs by CLSI method; format: functional; conditions: NCTC 10442, 24 h
# Outline: (§2)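 Broth microdilution per CLSI aerobic guidance in Mueller Hinton broth, ambient air, 35 °C for 24 h. DMSO stocks were diluted in water, then serially diluted with double-strength broth inoculum added, for final 0.25–128 μg/mL. […] MIC was read visually as the lowest concentration inhibiting growth; the modal value of triplicates was recorded.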
# Staphylococcus aureus [4] = assay: Antimicrobial activity against glycopeptide intermediate susceptible Staphylococcus aureus NRS17 incubated for 18 hrs by CLSI method; format: functional; conditions: NRS17, 18 h
# Streptococcus pneumoniae [5] = assay: Antibacterial activity against MDR Streptococcus pneumoniae ATCC 700677 incubated for 18 hrs by CLSI method; format: functional; conditions: ATCC 700677, 18 h
# Staphylococcus aureus [6] = assay: Antimicrobial activity against glycopeptide intermediate susceptible/methicillin-resistant Staphylococcus aureus NRS1 incubated for 18 hrs by CLSI method; format: functional; conditions: NRS1, 18 h
# Staphylococcus aureus [7] = assay: Antimicrobial activity against vancomycin resistant Staphylococcus aureus NARSA VRS10 incubated for 18 hrs by CLSI method; format: functional; conditions: NARSA VRS10, 18 h
# Streptococcus pneumoniae [8] = assay: Antibacterial activity against Streptococcus pneumoniae ATCC 49619 incubated for 24 hrs by CLSI method; format: functional; conditions: ATCC 49619, 24 h
# Outline: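 CLSI broth microdilution in MHB with 2.5% lysed horse blood, 5% CO2, 35 °C, 24 h. Compounds from 5 mg/mL DMSO stocks diluted in water plus double-strength broth; final 0.25–128 μg/mL. […] Triplicate; modal MIC read visually as lowest growth-inhibiting concentration.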
# Staphylococcus aureus [9] = assay: Antimicrobial activity against methicillin-resistant Staphylococcus aureus clinical isolate with reduced daptomycin susceptibility incubated for 18 hrs by CLSI method; format: functional
# Staphylococcus aureus [10] = assay: Antimicrobial activity against Staphylococcus aureus ATCC 29213 incubated for 24 hrs by CLSI method; format: functional; conditions: ATCC 29213, 24 h; outline: as §2
# Enterococcus faecalis [11] = assay: Antibacterial activity against Enterococcus faecalis ATCC 29212 incubated for 24 hrs by CLSI method; format: functional; conditions: ATCC 29212, 24 h
# Enterococcus faecalis [12] = assay: Antimicrobial activity against vancomycin-resistant Enterococcus faecalis clinical isolate incubated for 18 hrs by CLSI method; format: functional
# Clostridioides difficile [13] = assay: Antibacterial activity against Clostridium difficile NSW132 RT027 incubated for 48 hrs by CLSI method; format: functional; conditions: NSW132 RT027, 48 h; outline: as §1
# Staphylococcus aureus [14] = assay: Antimicrobial activity against methicillin-resistant Staphylococcus aureus clinical isolate incubated for 18 hrs by CLSI method; format: functional
# Pseudomonas aeruginosa = assay: Antimicrobial activity against Pseudomonas aeruginosa ATCC 27853 incubated for 18 hrs by CLSI method; format: functional; conditions: ATCC 27853, 18 h
# Outline: (§3)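 Screen run by CO-ADD: mid-log cultures in cation-adjusted MHB, 5 × 10^5 CFU/mL, compounds at up to 32 μg/mL in 1:2 serial dilutions (8 steps), final DMSO ≤0.5%, duplicate. 37 °C for 18 h without shaking; OD600 read against media-only and untreated-bacteria references. MIC = lowest concentration giving ≥80% inhibition; colistin standard.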
# [15] = Haemolytic activity in sheep erythrocytes at 5 ug/ml incubated for 2 hrs under shaking condition relative to control; format: ADME, cell-based, Ovis aries, Erythrocyte; conditions: read-out: Activity
# Outline: (§4)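 Compounds in PBS mixed with washed sheep erythrocytes (2% final) at 5 or 50 μg/mL, rocked 2 h at 37 °C, centrifuged; supernatant absorbance at 540 nm. PBS-only value subtracted, then expressed relative to water lysis (100%). Triplicate, means reported.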
# Acinetobacter baumannii = assay: Antimicrobial activity against Acinetobacter baumannii ATCC 19606 incubated for 18 hrs by CLSI method; format: functional; conditions: ATCC 19606 = CIP 70.34 = JCM 6841, 18 h; outline: as §3
# [16] = Haemolytic activity in sheep erythrocytes at 50 ug/ml incubated for 2 hrs under shaking condition relative to control; format: ADME, cell-based, Ovis aries, Erythrocyte; conditions: read-out: Activity; outline: as §4
# Klebsiella pneumoniae = assay: Antibacterial activity against Klebsiella pneumoniae 700603 incubated for 18 hrs by CLSI method; format: functional; conditions: Klebsiella pneumoniae, 700603, 18 h; outline: as §3
# Staphylococcus aureus [17] = assay: Induction of cytoplasmic membrane depolarization in Staphylococcus aureus ATCC 29213 at 32 ug/ml incubated for 30 mins by diSC35 staining based fluorescence assay relative to control; format: functional
# Outline: (§5)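 Mid-log cells (1.5 McFarland) loaded with 4 µM diSC3(5) in the dark at room temperature: S. aureus in PBS 30 min; E. coli in 5 mM HEPES/20 mM glucose pH 7.2 for 60 min, then 100 mM KCl and 0.5 mM EDTA. Baseline fluorescence (ex 620/em 670 nm) ~8 min, then compound added (final 32 µg/mL S. aureus, 64 µg/mL E. coli), tracked ~30 min.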
# Escherichia coli [18] = assay: Antibacterial activity against Escherichia coli ATCC 25922 incubated for 18 hrs by CLSI method; format: functional; conditions: ATCC 25922, 18 h; outline: as §3
# Escherichia coli [19] = assay: Induction of cytoplasmic membrane depolarization in Escherichia coli NCTC 10418 at 64 ug/ml incubated for 30 mins by diSC35 staining based fluorescence assay relative to control; format: functional; outline: as §5
# Staphylococcus aureus [20] = assay: Antimicrobial activity against Staphylococcus aureus ATCC 43300 incubated for 18 hrs by CLSI method; format: functional; conditions: ATCC 43300, 18 h
# [21] = Cytotoxicity against human HEK293 cells assessed as reduction in cell growth incubated for 20 hrs by resazurin dye-based fluorometric assay
# Outline: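 HEK293 cells, 5000 per well in DMEM + 10% FBS, exposed to compounds (top 32 μg/mL, 1:2 serial dilution ×8, ≤0.5% DMSO, duplicate) for 20 h at 37 °C, 5% CO2. Resazurin added (2.3 μg/mL final), 3 h further; fluorescence ex 560/em 590 nm. CC50 from sigmoidal dose-response fit against log concentration; tamoxifen standard.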
# Escherichia coli [22] = assay: Induction of plasma membrane permeabilization in Escherichia coli NCTC 10418 at 32 ug/ml measured for 30 mins by propidium iodide staining based fluorescence assay relative to control; format: functional
# Outline: (§6)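 Mid-log cells (1.5 McFarland) with 4 µM propidium iodide, dark, room temperature: S. aureus in PBS 30 min; E. coli in 5 mM HEPES/20 mM glucose pH 7.2 for 60 min, then 100 mM KCl and 0.5 mM EDTA. Fluorescence (ex 544/em 615 nm) read ~8 min baseline, then ~30 min after compound at 32 µg/mL final.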
# Staphylococcus aureus [23] = assay: Induction of plasma membrane permeabilization in Staphylococcus aureus ATCC 29213 at 32 ug/ml measured for 30 mins by propidium iodide staining based fluorescence assay relative to control; format: functional; outline: as §6
SMILES,MIC (Clostridioides difficile [1]) [µg/mL],MIC (Staphylococcus aureus [2]) [µg/mL],MIC (Staphylococcus aureus [3]) [µg/mL],MIC (Staphylococcus aureus [4]) [µg/mL],MIC (Streptococcus pneumoniae [5]) [µg/mL],MIC (Staphylococcus aureus [6]) [µg/mL],MIC (Staphylococcus aureus [7]) [µg/mL],MIC (Streptococcus pneumoniae [8]) [µg/mL],MIC (Staphylococcus aureus [9]) [µg/mL],MIC (Staphylococcus aureus [10]) [µg/mL],MIC (Enterococcus faecalis [11]) [µg/mL],MIC (Enterococcus faecalis [12]) [µg/mL],MIC (Clostridioides difficile [13]) [µg/mL],MIC (Staphylococcus aureus [14]) [µg/mL],MIC (Pseudomonas aeruginosa) [µg/mL],MIC (Acinetobacter baumannii) [µg/mL],MIC (Klebsiella pneumoniae) [µg/mL],MIC (Escherichia coli [18]) [µg/mL],MIC (Staphylococcus aureus [20]) [µg/mL],CC50 at 20 h [21] [µg/mL],other results
CC(C)CCOc1ccc2ccccc2c1-c1c(OCc2cn(C[C@@H](CCCCN)NC(=O)Cc3ccc4c(c3)OCO4)nn2)ccc2ccccc12.Cl,32,8,8,16,8 to 16,8 to 16,8 to 16,16,8,8,8,4,32,> 32,,,,,,,
CC(C)CCOc1ccccc1-c1ccccc1OCc1cn(C[C@@H](CCCCN)NC(=O)CCc2ccccc2)nn1.Cl,8,,4,,,,,8,,8,8,,16,,32,> 32,32,32,16,4.8,"hemolysis at 2 h, 5 ug/ml [15]: 0.2%; hemolysis at 2 h, 50 ug/ml [16]: 101%; Activity (Staphylococcus aureus [17]): 120 - 180%; Activity (Escherichia coli [19]): 460 - 900%; Activity (Escherichia coli [22]): 75%; Activity (Staphylococcus aureus [23]): 600%"
CCCCCCCCCC(=O)N[C@@H](Cc1c[nH]c2ccccc12)C(=O)N[C@H](CC(N)=O)C(=O)N[C@@H](CC(=O)O)C(=O)N[C@@H]1C(=O)NCC(=O)N[C@@H](CCCN)C(=O)N[C@@H](CC(=O)O)C(=O)N[C@H](C)C(=O)N[C@@H](CC(=O)O)C(=O)NCC(=O)N[C@H](CO)C(=O)N[C@@H]([C@H](C)CC(=O)O)C(=O)N[C@@H](CC(=O)c2ccccc2N)C(=O)O[C@@H]1C,,0.5 to 1,,8,1 to 2,8,2,,4,,,8,,2,,,,,,,
CC(C)CCOc1ccc2ccccc2c1-c1c(OCc2cn(C[C@@H](CCCCN)NC(=O)CCc3ccccc3)nn2)ccc2ccccc12.Cl,32,2 to 4,8,8,8,8 to 16,8,16,8,4,8,4,32,16,> 32,> 32,> 32,> 32,4,3.5,
CC(C)CCOc1ccccc1-c1ccccc1OCc1cn(C[C@@H](CCCNC(=N)N)NC(=O)OCc2ccccc2)nn1.Cl,32,,4,,,,,16,,4,8,,32,,> 32,> 32,> 32,> 32,8,> 32,"hemolysis at 2 h, 5 ug/ml [15]: 0.7%; hemolysis at 2 h, 50 ug/ml [16]: 89.1%"
